High-throughput results deposited in PubChem by several laboratories.
The sample as a whole holds a higher share of hits than the screen did.
XBP1 UPR activ: activators of adaptive XBP1 UPR arm, primary screen, cell-based, CHO-XBP1 luciferase reporter, luminescence, uHTS | hit rate 0.33% among 330,000 | activation, % at 20 µM | IRE1-XBP1 UPR activation; percent of tunicamycin response, DMSO as zero | AID 463104, 2010;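 active = versus positive control, 20 µM dose yields 30% or more activation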;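 note: 100% = tunicamycin at 10 µg/mL and 0% = DMSO only wells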
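incubation = overnight seeding at 37 °C, 6 h compound treatment at 37 °C | assay system = CHO-XBP1 cells stably carrying IRE1-XBP1-driven luciferase reporter | input = 1000 cells per well | detection = luciferase luminescence | dosing = single point, 20 µM final compound, 1% DMSO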
CHOP inhibitor: inhibitors of CHOP promoter induction, primary screen, cell-based, unfolded protein response, luciferase reporter; CHO-K1 CHOP-promoter luciferase, tunicamycin-induced, 15-18 h; inhibition, % at 10 µM; hit rate 3.8% among 220,000;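 active = compounds that reduced the stress-induced luciferase reporter signal by more than about 70% of percent inhibition, limit read from the data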;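 note: 0% = tunicamycin plus vehicle and 100% = wells without tunicamycin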
UPR CHOP act: activators of apoptotic CHOP UPR arm, primary screen, cell-based, CHO-CHOP luciferase reporter, luminescence, uHTS. activation, % at 10 µM. UPR activation; percent of tunicamycin response over DMSO baseline. AID 449763, 2010. hit rate 0.34% among 330,000;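 active = at 10 µM dose, activation of 40% or more, normalized to positive control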;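 note: 100% = tunicamycin at 10 µg/mL and 0% = DMSO alone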
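Assay system: CHO-CHOP cells, stable luciferase reporter of PERK-eIF2a-CHOP signalling / Buffer or medium: F12 plus 10% serum / Compound dosing: one dose, 10 µM in 0.5% DMSO / Times: 6 h compound treatment, 37 °C / Technique: luciferase luminescence / Read-out: % reporter activation, DMSO baseline versus tunicamycin full activation / Benchmarks: tunicamycin and DMSO controls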
Bfl-1 A1 inh: caspase 3/7 activation in MEF A1-2A-BIM cells, primary screen, A1 inhibitor project, cell-based, luminescence, HTS; AID 2462, 2010; caspase activation, % (test concentration not listed); hit rate 0.066% among 330,000; Caspase-Glo 3/7 luminescence, 3 h; percent of clofoctol response, vehicle zero;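 active = over half of replicate activation scores above 10%, or exactly half above 10 with the replicate mean above 10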
CHOP UPR conf: activators of apoptotic CHOP UPR arm, confirmation, cell-based, CHO-CHOP luciferase reporter, single concentration; shares compounds with UPR CHOP act; CHO-CHOP cells, CHOP-luciferase reporter luminescence; percent of tunicamycin response, DMSO as zero; activation, % at 10 µM; hit rate 64% among 1,000; AID 463112, 2010; in the data active = activation above about 33%;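 note: 0% = DMSO wells and 100% = tunicamycin 10 µg/mL wells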
Numbers without * were called inactive.

`NNc1nc2cccnc2n(CCNc2ncc(C(F)(F)F)cc2Cl)c1=O` gave XBP1 UPR activ 0, CHOP inhibitor 2, UPR CHOP act 0 and Bfl-1 A1 inh 0.
Screening Cc1nc(NCc2ccco2)c2c(C)c(C)sc2n1 returned XBP1 UPR activ -2, CHOP inhibitor -38, UPR CHOP act 41*, Bfl-1 A1 inh 2 and CHOP UPR conf 15.
Screening Cc1ccc(NC(=O)c2cc(C)n(-c3cccc(C)c3)c2C)cc1 returned XBP1 UPR activ 2, CHOP inhibitor 17, UPR CHOP act 6 and Bfl-1 A1 inh 0.
Screening Oc1c(C(c2ccccc2Cl)N2CCCC2)ccc2cccnc12 (configuration not stated) returned XBP1 UPR activ 25, CHOP inhibitor 102*, UPR CHOP act 106*, Bfl-1 A1 inh 0 and CHOP UPR conf 132*.
CCC(CCC(=O)Nc1cccc(C(=O)O)c1)C(=O)O (configuration not stated) was read as XBP1 UPR activ -3, CHOP inhibitor -3, UPR CHOP act 0 and Bfl-1 A1 inh 2.
`Cc1ccc(NC(=O)c2cnc(SCC(=O)NCC3CCCO3)n(C)c2=O)cc1C` (configuration not stated) gave XBP1 UPR activ -4, UPR CHOP act 51*, Bfl-1 A1 inh 0 and CHOP UPR conf 24.
For CCCC(=O)Nc1c(C(=O)OCC)[nH]c2ccccc12 the results were XBP1 UPR activ 1, CHOP inhibitor 6, UPR CHOP act -1 and Bfl-1 A1 inh 1.
Screening O=C(CCC(=O)Nc1cc(C(F)(F)F)ccc1Cl)N/N=C\c1cc([N+](=O)[O-])ccc1O returned XBP1 UPR activ -5, UPR CHOP act -1 and Bfl-1 A1 inh 0.
Screening O=C(N/N=C/c1ccccn1)c1cc(-c2ccc(Br)cc2)nc2ccccc12 returned XBP1 UPR activ -3, CHOP inhibitor 53, UPR CHOP act 331*, Bfl-1 A1 inh -1 and CHOP UPR conf 265*.
`CC(C)C[C@H](NC(=O)c1nc[nH]c1C(=O)NCC(=O)OCc1ccccc1)C(=O)OCc1ccccc1` gave XBP1 UPR activ -4, UPR CHOP act 0 and Bfl-1 A1 inh -1.
`CC(=O)/C(=C/c1ccccc1)C(=O)Nc1ccccc1C` gave XBP1 UPR activ -3, CHOP inhibitor -77, UPR CHOP act 46*, Bfl-1 A1 inh 2 and CHOP UPR conf 64*.
Screening Nc1ccc(C(=O)N2N=C(c3ccc(F)cc3)CC2(O)C(F)(F)F)cc1 (configuration not stated) returned XBP1 UPR activ 2, UPR CHOP act -1 and Bfl-1 A1 inh 1.
`Cc1cc(C(=O)c2ccccc2)c(NC(=O)CCl)s1` gave XBP1 UPR activ 3, CHOP inhibitor -152, UPR CHOP act 45*, Bfl-1 A1 inh 1 and CHOP UPR conf 4.
Screening COc1ccc(CCN2CCC(Nc3nc4ccccc4n3Cc3ccc(F)cc3)CC2)cc1 returned XBP1 UPR activ 4, UPR CHOP act 56*, Bfl-1 A1 inh 0 and CHOP UPR conf 44*.
O=C(CCC(=O)NNc1nc2ccccc2c2nc(-c3ccccc3)nn12)NCCCN1CCOCC1 was read as XBP1 UPR activ 1, CHOP inhibitor 28, UPR CHOP act -3 and Bfl-1 A1 inh 0.
Screening Cc1ccccc1/C=C/C(=O)c1ccc([N+](=O)[O-])o1 returned XBP1 UPR activ 0, UPR CHOP act 112*, Bfl-1 A1 inh 11* and CHOP UPR conf 68*.
Screening Cc1ccc(C)c2sc(N3CCN(C(=O)c4ccc([N+](=O)[O-])o4)CC3)nc12 returned XBP1 UPR activ 7, UPR CHOP act 83*, Bfl-1 A1 inh 1 and CHOP UPR conf 61*.
Screening Cc1cccc(OCC(=O)Nc2nnc(-c3ccco3)s2)c1 returned XBP1 UPR activ 0, CHOP inhibitor 35, UPR CHOP act -2 and Bfl-1 A1 inh 0.
Cc1cc(N2CCN(c3ccccc3)CC2)nc(-n2nc(C)cc2C)n1 was read as XBP1 UPR activ 13, CHOP inhibitor -111, UPR CHOP act 52*, Bfl-1 A1 inh -1 and CHOP UPR conf 4.
For Nc1nccc(-c2ccc(-n3cnc4ccccc43)cc2)n1 the results were XBP1 UPR activ 2, CHOP inhibitor 57, UPR CHOP act 5 and Bfl-1 A1 inh -3.
`O=C(Nc1ccc(Cl)cc1)Nc1ccc(Cl)c(Cl)c1` gave XBP1 UPR activ 7, UPR CHOP act 10 and Bfl-1 A1 inh 0.
`Cc1cccc(N=Nc2ccc(O)c3ncccc23)c1` gave XBP1 UPR activ 7, CHOP inhibitor 105*, UPR CHOP act 86*, Bfl-1 A1 inh -5 and CHOP UPR conf 69*.
Nc1ccc(S(=O)(=O)Nc2nccs2)cc1 was read as XBP1 UPR activ -1 and UPR CHOP act 0.
For CCc1nnc(NC(=O)c2nc(S(=O)(=O)Cc3ccc(C)cc3)ncc2Cl)s1 the results were XBP1 UPR activ -7, UPR CHOP act 51* and CHOP UPR conf 38*.
`COc1ccc(-c2cc(=O)oc3c(C)c(OC(C)C(C)=O)ccc23)cc1` (configuration not stated) gave XBP1 UPR activ 1, UPR CHOP act -1 and Bfl-1 A1 inh 2.
CN(C)C(=O)c1nc2ccccc2s1 was read as XBP1 UPR activ 3, CHOP inhibitor -17, UPR CHOP act 1 and Bfl-1 A1 inh 0.
`O=C(NCc1ccc2c(c1)OCO2)c1nc(S(=O)(=O)Cc2ccccc2F)ncc1Cl` gave XBP1 UPR activ -9, UPR CHOP act 43*, Bfl-1 A1 inh 1 and CHOP UPR conf 18.
`CCCCNC1C(CC)C(CCC)C(C#N)(C#N)C1(C#N)C#N` (configuration not stated) gave XBP1 UPR activ -8, CHOP inhibitor -10, UPR CHOP act 74*, Bfl-1 A1 inh 1 and CHOP UPR conf 34*.
Screening CC(C)c1nnc(NC(=O)c2nc(S(=O)(=O)Cc3ccccc3F)ncc2Cl)s1 returned XBP1 UPR activ -9, UPR CHOP act 56*, Bfl-1 A1 inh inconclusive and CHOP UPR conf 18.
For O=C(Nc1nc(-c2ccccn2)cs1)c1ccc(Br)s1 the results were XBP1 UPR activ 17, CHOP inhibitor -29, UPR CHOP act 60*, Bfl-1 A1 inh -2 and CHOP UPR conf 42*.
For Cc1cc(C)cc(NC(=O)CCN2C(=O)c3ccccc3S2(=O)=O)c1 the results were XBP1 UPR activ 1, UPR CHOP act 1 and Bfl-1 A1 inh 0.
